Screening results deposited in PubChem by several laboratories.
Most compounds without a hit are left out; they make up all but 1.8% or so of the library.
PREPL inhibitor: human PREPL enzyme inhibition; recombinant PREPL, fluorescence polarization activity-based probe; inhibition, % at 5.96 µM; actives 0.68% (n = 320,000); in the data active means inhibition above about 43%;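 further: 0% = enzyme with DMSO and 100% = wells lacking enzyme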
Target sequence (Q4J6C6 whole entry, looked up): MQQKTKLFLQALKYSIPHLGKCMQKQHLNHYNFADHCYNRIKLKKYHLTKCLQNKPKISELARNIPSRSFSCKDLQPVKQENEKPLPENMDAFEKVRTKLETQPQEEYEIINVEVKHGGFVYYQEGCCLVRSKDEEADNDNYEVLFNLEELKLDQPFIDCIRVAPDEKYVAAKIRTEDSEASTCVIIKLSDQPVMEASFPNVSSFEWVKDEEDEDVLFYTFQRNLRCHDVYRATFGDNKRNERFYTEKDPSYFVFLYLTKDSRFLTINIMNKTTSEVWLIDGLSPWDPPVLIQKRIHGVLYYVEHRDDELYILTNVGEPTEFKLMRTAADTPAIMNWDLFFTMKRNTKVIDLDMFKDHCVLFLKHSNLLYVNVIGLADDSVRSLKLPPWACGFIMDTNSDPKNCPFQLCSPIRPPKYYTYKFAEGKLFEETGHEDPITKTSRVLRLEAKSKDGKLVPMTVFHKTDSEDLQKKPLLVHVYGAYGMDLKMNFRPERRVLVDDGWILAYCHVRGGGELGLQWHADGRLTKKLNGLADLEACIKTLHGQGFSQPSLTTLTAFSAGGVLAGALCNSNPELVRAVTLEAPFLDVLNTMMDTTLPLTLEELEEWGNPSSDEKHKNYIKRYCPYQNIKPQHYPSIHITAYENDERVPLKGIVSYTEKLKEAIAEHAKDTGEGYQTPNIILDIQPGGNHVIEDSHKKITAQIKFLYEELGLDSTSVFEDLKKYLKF
MT1-MMP act inh: inhibitors of human MT1-MMP activation; P50281; HT1080 RFP-PRO-GFP cells, GFP/RFP ratio fluorescence, overnight; percent of plate control window, DMSO zero; GFP/RFP ratio change, % at 20 µM; actives 0.061% (n = 360,000); AID 651647;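 active means GFP/RFP ratio change of at least 30% with cell ATP level not reduced by more than half and red fluorescence within 50% of control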
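Test system: HT1080 RFP-PRO-GFP cells; Benchmarks: DMSO and RFP-L50D-GFP cell wells; Timing: cells overnight before dosing, compound overnight, 37 °C, 5% CO2; Compound: one 20 µM compound dose with 1% DMSO; Read-out: GFP/RFP fluorescence ratio.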
iPSC survival up: enhancers of human iPSC single-cell survival; survival enhancement, % at 20 µM; hiPSC single-cell survival, ATPlite luminescence; 100% = ROCK inhibitor wells, 0% = DMSO; AID 602274; actives 0.044% (n = 360,000); in the data active means survival enhancement above about 18%;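 further: cells exposed to compounds for 16 hours before the ATP read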
SKN-1 block: inhibitors of C. elegans SKN-1; inhibition, % at 21.8 µM; AID 624304; C. elegans VP596 Pgst-4::GFP/RFP ratio, acrylamide-induced, 24 h; actives 0.49% (n = 360,000);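 active means interference check ratio from 0.5 to 1.5 plus GFP to RFP signal ratio inhibition reaching or exceeding a fixed threshold, cut at about 30% in these data, passing the limit was not always enough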
Tb MetRS inh: blocks T. brucei methionyl-tRNA synthetase activity; purified T. brucei MetRS, ATP depletion, Kinase-Glo luminescence; inhibition, % at 11.9 µM; actives 0.4% (n = 360,000);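 active means inhibition above a per-plate cutoff of the control wells' mean inhibition plus 3 SD, cut at about 5.5% in these data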;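 further: 0% = DMSO wells median and 100% = median of wells with control inhibitor compound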
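Measured by: Kinase-Glo luciferase luminescence reporting remaining unconsumed ATP. Material: purified T. brucei MetRS enzyme. Doses: 11.9 µM compound single dose, 0.9% DMSO. Medium: HEPES buffer containing pyrophosphatase, BSA, spermine, DTT. Times: 15 min preincubation, 2 h reaction, all 25 °C. Reagent: methionine, ATP and bulk E. coli tRNA.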
E coli Lon inh: E. coli protease La inhibition. actives 0.42% (n = 360,000). purified E. coli Lon protease, fluorescence polarization. inhibition, % at 7.94 µM; in the data active means inhibition above about 13%, passing the limit was not always enough;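 further: 0% = enzyme with probe and DMSO and 100% = no enzyme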
Tb MetRS conf: Trypanosoma brucei MetRS inhibition confirmed; shares compounds with Tb MetRS inh; AID 624412; actives 93% (n = 1,400); T. brucei MetRS enzyme, luminescence (ATP depletion); inhibition, % at 11.9 µM; in the data active means inhibition above about 7%
Jurkat tox: counter-screen for T. brucei MetRS inhibitors: Jurkat cell cytotoxicity; Jurkat cells viability, ATP luminescence; actives 12% (n = 1,400); shares compounds with Tb MetRS inh; inhibition, % at 8.3 µM; AID 624413; in the data active means inhibition above about 15%;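 further: 0% = vehicle and 100% = reference inhibitor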
Tb MetRS inh FP: orthogonal test for Trypanosoma brucei MetRS inhibitors. shares compounds with Tb MetRS inh. purified T. brucei MetRS, fluorescence polarization. inhibition, % at 11.9 µM. actives 44% (n = 1,400). AID 651607; in the data active means inhibition above about 17%;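 further: 0% = vehicle wells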
An asterisk follows results filed as active.

CC1=CSC2=NS(=O)(=O)CCN12 was read as PREPL inhibitor -2, MT1-MMP act inh 1, iPSC survival up -1, SKN-1 block 4, Tb MetRS inh 1 and E coli Lon inh -2.
CN(CC(=O)Nc1ccc(Cl)c(C(F)(F)F)c1)C(=O)c1ccc2c(c1)NC(=O)CS2 was read as PREPL inhibitor 30, MT1-MMP act inh 8, iPSC survival up 2, SKN-1 block -11, Tb MetRS inh 6.6*, E coli Lon inh 2, Tb MetRS conf 17*, Jurkat tox -4 and Tb MetRS inh FP 8.
For CCOC(=O)CNC(=O)N1CCC(CCC(=O)N(C)Cc2ccccc2)CC1 the results were PREPL inhibitor -4, MT1-MMP act inh -1, iPSC survival up -1, SKN-1 block 4, Tb MetRS inh 5.7*, E coli Lon inh 4, Tb MetRS conf 3, Jurkat tox -7 and Tb MetRS inh FP -3.
Screening Cc1ccc2nc(/C(C#N)=C\c3cc(O)ccc3[N+](=O)[O-])[nH]c2c1 returned PREPL inhibitor 3, MT1-MMP act inh -2, iPSC survival up 0, SKN-1 block 13, Tb MetRS inh 14*, E coli Lon inh -17, Tb MetRS conf 38*, Jurkat tox -7 and Tb MetRS inh FP 9.
`C#CCOCCOCCOCCNc1nc(N2CCN(C(=O)[C@H]([C@@H](C)CC)n3cc([C@@H](N)CC(C)C)nn3)CC2)nc(N2CCN(C(=O)[C@H](Cc3cc4ccccc4[nH]3)n3cc([C@@H](N)Cc4ccc(O)cc4)nn3)CC2)n1` gave PREPL inhibitor 43.
For COC(=O)NCC(c1cccnc1)N1CCN(c2ccccc2)CC1 (centres undefined) the results were PREPL inhibitor -5, MT1-MMP act inh 2, iPSC survival up -2, SKN-1 block 7, Tb MetRS inh -1 and E coli Lon inh -5.
For Nc1ccc(C(=O)OCc2nc3c(ccc4ccccc43)[nH]2)cc1 the results were PREPL inhibitor 25, MT1-MMP act inh 5, iPSC survival up 0, SKN-1 block -4, Tb MetRS inh 7.1*, E coli Lon inh -9, Tb MetRS conf 10*, Jurkat tox 20* and Tb MetRS inh FP 11.
`COc1cccc(-c2cnc(C(O)c3cc(Cl)cc(Cl)c3)[nH]2)c1` (centres undefined) gave MT1-MMP act inh 6, iPSC survival up 0, SKN-1 block -5, Tb MetRS inh 54*, E coli Lon inh -6, Tb MetRS conf 78*, Jurkat tox 1 and Tb MetRS inh FP 57*.
`Cc1ccc(C2CC2C(=O)NNC(=S)Nc2ccc(Cl)cc2)cc1` (centres undefined) gave PREPL inhibitor -15, MT1-MMP act inh 1, iPSC survival up 0, SKN-1 block -10, Tb MetRS inh 39*, E coli Lon inh -2, Tb MetRS conf 67*, Jurkat tox 1 and Tb MetRS inh FP 38*.
For CCc1cc(=O)oc2cc(C)cc(OCC(=O)NC(Cc3ccc(Cl)cc3)C(=O)O)c12 (centres undefined) the results were PREPL inhibitor 0, MT1-MMP act inh 4, iPSC survival up -2, SKN-1 block -2, Tb MetRS inh -1 and E coli Lon inh -9.
For CCOc1ccc(S(=O)(=O)c2c[nH]c3ccccc3c2=O)cc1 the results were PREPL inhibitor 1, MT1-MMP act inh 2, iPSC survival up 0, SKN-1 block 10, Tb MetRS inh 13*, E coli Lon inh -8, Tb MetRS conf 24*, Jurkat tox 1 and Tb MetRS inh FP 6.
Screening Cc1nn(C(=O)c2cc3sccc3[nH]2)c(C)c1C returned PREPL inhibitor 7, MT1-MMP act inh -3, iPSC survival up 3, SKN-1 block 19, Tb MetRS inh 9.2*, E coli Lon inh -6, Tb MetRS conf 17*, Jurkat tox -7 and Tb MetRS inh FP 6.
`CSC[C@H]1CN(c2ccccc2)C(=O)[C@@H]1CC(=O)Nc1ccc(Br)cc1` gave MT1-MMP act inh 6, iPSC survival up -1, SKN-1 block -5, Tb MetRS inh 21*, E coli Lon inh 0, Tb MetRS conf 36*, Jurkat tox 2 and Tb MetRS inh FP 11.
`COc1cc(Cn2c3ccc(NC(=O)CC(C)(C)C)cc3c(=O)n2C)ccc1F` gave MT1-MMP act inh 0, iPSC survival up 1, SKN-1 block 6, Tb MetRS inh 0 and E coli Lon inh 6.
For Clc1ccccc1-c1ccc2ncnc(NCc3cccnc3)c2c1 the results were PREPL inhibitor -6, MT1-MMP act inh 5, iPSC survival up 0, SKN-1 block 13, Tb MetRS inh 12*, E coli Lon inh 0, Tb MetRS conf 44*, Jurkat tox 5 and Tb MetRS inh FP 33*.
`CSc1nc2ccccc2n1CC(=O)Nc1cc(C(F)(F)F)ccc1N1CCOCC1` gave PREPL inhibitor 7, MT1-MMP act inh -6, iPSC survival up 1, SKN-1 block 12, Tb MetRS inh 13*, E coli Lon inh 1, Tb MetRS conf 21*, Jurkat tox 12 and Tb MetRS inh FP 11.
For O=C1C2Sc3[nH]c(=O)sc3C(c3cc([N+](=O)[O-])ccc3O)C2C(=O)N1c1ccccc1 (centres undefined) the results were PREPL inhibitor 4, MT1-MMP act inh 3, iPSC survival up -1, SKN-1 block -5, Tb MetRS inh 16*, E coli Lon inh -2, Tb MetRS conf 19*, Jurkat tox 0 and Tb MetRS inh FP 12.
CN(Cc1ccco1)c1ncnc2ccc(-c3ccoc3)cc12 was read as PREPL inhibitor 16, MT1-MMP act inh -11, iPSC survival up -2, SKN-1 block 6, Tb MetRS inh 0 and E coli Lon inh -11.
For COc1ccc(-c2ccc3[nH]c4c(c3c2)CCN2C(=O)[C@@H]([C@H](C)O)[C@@H](N(C)C(=O)Nc3ccc(F)cc3)C[C@@H]42)cc1 the results were MT1-MMP act inh -8, iPSC survival up -3, SKN-1 block -23, Tb MetRS inh -2 and E coli Lon inh -5.
Screening CCOC(=O)N1CCN(Cc2nc(-c3cccs3)no2)CC1 returned PREPL inhibitor 10, MT1-MMP act inh -7, iPSC survival up 0, SKN-1 block -4, Tb MetRS inh 0 and E coli Lon inh 2.
`CCC[C@@H](CN1CCC[C@H]1CN1C(N)=NC[C@@H]1Cc1ccccc1)N1C[C@@H](Cc2ccccc2)N(CCc2ccc(Cl)c(Cl)c2)C1=N` gave PREPL inhibitor 32, MT1-MMP act inh -2, iPSC survival up -2, SKN-1 block -14, Tb MetRS inh 0 and E coli Lon inh -9.
